ChEMBL document CHEMBL3244150, “Semisynthetic cephalosporins. Synthesis and structure-activity relationships of analogues with 7-acyl groups derived from 2-(cyanomethylthio)acetic acid or 2-[(2,2,2-trifluoroethyl)thio]acetic acid and their sulfoxides and sulfones” (1977)
Values after ≈ are worked out from the molar mass of the structure shown. Active and inactive are the calls of the source. The calls are words filed in the database; no cut-off is given here.

Legend:
Klebsiella pneumoniae = test: Antibacterial activity against Klebsiella pneumoniae 4200 after overnight incubation by twofold agar dilution method; format: functional
Method in brief: (§1)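 Twofold agar dilution on Trypticase soy agar buffered to pH 6.0. MIC recorded in ug/ml.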

Klebsiella aerogenes = test: Antibacterial activity against Enterobacter aerogenes ATCC 13048 after overnight incubation by twofold agar dilution method; format: functional; method in brief: as §1
Staphylococcus aureus = test: Antibacterial activity against penicillin G-resistant Staphylococcus aureus HH 127 after overnight incubation by twofold agar dilution method; format: functional
Method in brief: (§2)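 MIC (ug/ml) determined by twofold agar dilution on Trypticase soy agar buffered to pH 6.0.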

Enterococcus faecalis = test: Antibacterial activity against Streptococcus faecalis after overnight incubation by twofold agar dilution method; format: functional; method in brief: as §1
Escherichia coli [1] = test: Antibacterial activity against Escherichia coli 12140 after overnight incubation by twofold agar dilution method; format: functional; method in brief: as §1
Escherichia coli [2] = test: Antibacterial activity against Escherichia coli 12140 infected in sc dosed mouse assessed as mouse survival after 3 days; format: functional; conditions: Escherichia coli, 12140, sc, 72 h; read-out: PD50
Method in brief: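 Mice infected ip with approximately 2 X 10 organisms per mouse of E. coli 12140 culture diluted in 5% hog gastric mucin (uniformly lethal). Fourfold dilutions dosed sc in equally divided portions at 1 and 5 h postinfection; five groups of ten mice each. Survivors observed for 3 days. PD50 = total dose (mg/kg) protecting 50% of mice, calculated by Litchfield and Wilcoxon method.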

Salmonella paratyphi = test: Antibacterial activity against Salmonella paratyphi ATCC 12176 after overnight incubation by twofold agar dilution method; format: functional, Salmonella enterica subsp. enterica serovar Paratyphi A; conditions: Salmonella enterica; method in brief: as §2
Pseudomonas aeruginosa = test: Antibacterial activity against Pseudomonas aeruginosa after overnight incubation by twofold agar dilution method; format: functional, organism-based; method in brief: as §1
Shigella flexneri = test: Antibacterial activity against Shigella paradysenteriae HH 117 after overnight incubation by twofold agar dilution method; format: functional; method in brief: as §2

SMILES	MIC (Klebsiella pneumoniae) [µg/mL]	MIC (Klebsiella aerogenes) [µg/mL]	MIC (Staphylococcus aureus) [µg/mL]	MIC (Enterococcus faecalis) [µg/mL]	MIC (Escherichia coli [1]) [µg/mL]	ED50 (Escherichia coli [2]) [mg/kg]	MIC (Salmonella paratyphi) [µg/mL]	Activity (Pseudomonas aeruginosa)	MIC (Shigella flexneri) [µg/mL]
CC(=O)OCC1=C(C(=O)[O-])N2C(=O)[C@@H](NC(=O)C[S+]([O-])CC#N)[C@H]2SC1.[Na+] (stereo not given in full)	6.3	25	1.6	> 13	12.5	21	3.1	inactive	6.3
Cn1nnnc1SCC1=C(C(=O)[O-])N2C(=O)[C@@H](NC(=O)C[S+]([O-])CC#N)[C@H]2SC1.[Na+] (stereo not given in full)	1.6	12.5	1.6	> 13	1.6	10	0.8	inactive	1.6
Cc1nnc(SCC2=C(C(=O)O)N3C(=O)[C@@H](NC(=O)Cn4cnnn4)[C@H]3SC2)s1 [CEFAZOLIN]	0.8 (≈ 1.76 µM)	1.6 (≈ 3.52 µM)	0.4 (≈ 0.88 µM)	> 13	0.8 (≈ 1.76 µM)	6	0.8 (≈ 1.76 µM)	inactive	0.4 (≈ 0.88 µM)
CC(=O)OCC1=C(C(=O)O)N2C(=O)[C@@H](NC(=O)Cc3cccs3)[C@H]2SC1 [CEPHALOTHIN]	3.1 (≈ 7.82 µM)	50 (≈ 126 µM)	0.2 (≈ 0.504 µM)	> 13	3.1 (≈ 7.82 µM)	50	1.6 (≈ 4.04 µM)	inactive	6.3 (≈ 15.9 µM)
CC(=O)OCC1=C(C(=O)O)N2C(=O)[C@@H](NC(=O)CC#N)[C@H]2SC1 [CEPHACETRILE]	3.1 (≈ 9.14 µM)	6.3 (≈ 18.6 µM)	0.4 (≈ 1.18 µM)	> 13	6.3 (≈ 18.6 µM)	25	3.1 (≈ 9.14 µM)	inactive	3.1 (≈ 9.14 µM)
CC(=O)OCC1=C(C(=O)[O-])N2C(=O)[C@@H](NC(=O)CSCC(F)(F)F)[C@H]2SC1.[Na+]	3.1	50	0.4	> 13	6.3	184	6.3	inactive	6.3
CC(=O)OCC1=C(C(=O)[O-])N2C(=O)[C@@H](NC(=O)CS(=O)(=O)CC(F)(F)F)[C@H]2SC1.[Na+]	6.3	50	3.1	> 13	25	100	3.1	inactive	12.5
CC(=O)OCC1=C(C(=O)[O-])N2C(=O)[C@@H](NC(=O)CSCC#N)[C@H]2SC1.[Na+]	1.6	> 200	0.2	> 13	6.3	> 200	1.6	inactive	6.3
Cc1nnc(SCC2=C(C(=O)[O-])N3C(=O)[C@@H](NC(=O)CSCC#N)[C@H]3SC2)s1.[Na+]	1.6	> 200	0.2	> 13	1.6	14	1.6	inactive	1.6
Cn1nnnc1SCC1=C(C(=O)[O-])N2C(=O)[C@@H](NC(=O)CSCC(F)(F)F)[C@H]2SC1.[Na+]	3.1	6.3	0.2	> 13	1.6	11	0.8	inactive	0.4
CC(=O)OCC1=C(C(=O)[O-])N2C(=O)[C@@H](NC(=O)C[S+]([O-])CC(F)(F)F)[C@H]2SC1.[Na+] (stereo not given in full)	3.1	6.3	0.8	> 13	6.3	25	1.6	inactive	3.1
Cc1nnc(SCC2=C(C(=O)[O-])N3C(=O)[C@@H](NC(=O)CSCC(F)(F)F)[C@H]3SC2)s1.[Na+]	6.3	25	0.2	> 13	6.3	33	6.3	inactive	1.6
Cn1nnnc1SCC1=C(C(=O)O)N2C(=O)[C@@H](NC(=O)CSC(F)(F)F)[C@H]2SC1 [CEFAZAFLUR]	0.8 (≈ 1.7 µM)	1.6 (≈ 3.4 µM)	0.4 (≈ 0.85 µM)	> 13	0.4 (≈ 0.85 µM)	2	0.4 (≈ 0.85 µM)	inactive	0.2 (≈ 0.425 µM)
CC(=O)OCC1=C(C(=O)O)N2C(=O)[C@@H](NC(=O)CS(=O)(=O)CC#N)[C@H]2SC1	25 (≈ 59.9 µM)	50 (≈ 120 µM)	1.6 (≈ 3.83 µM)	> 13	6.3 (≈ 15.1 µM)	35	3.1 (≈ 7.43 µM)	inactive	6.3 (≈ 15.1 µM)
Cn1nnnc1SCC1=C(C(=O)[O-])N2C(=O)[C@@H](NC(=O)C[S+]([O-])CC(F)(F)F)[C@H]2SC1.[Na+] (stereo not given in full)	0.4	6.3	1.6	> 13	0.8	1.5	1.6	inactive	0.4
Cc1nnc(SCC2=C(C(=O)[O-])N3C(=O)[C@@H](NC(=O)C[S+]([O-])CC#N)[C@H]3SC2)s1.[Na+] (stereo not given in full)	1.6	6.3	0.8	> 13	3.1	22	0.8	inactive	0.8
Cc1nnc(SCC2=C(C(=O)[O-])N3C(=O)[C@@H](NC(=O)CS(=O)(=O)CC(F)(F)F)[C@H]3SC2)s1.[Na+]	6.3	12.5	1.6	> 13	6.3	35	6.3	inactive	6.3
Cc1nnc(SCC2=C(C(=O)O)N3C(=O)[C@@H](NC(=O)CS(=O)(=O)CC#N)[C@H]3SC2)s1	6.3 (≈ 12.9 µM)	12.5 (≈ 25.5 µM)	1.6 (≈ 3.27 µM)	> 13	6.3 (≈ 12.9 µM)	15	6.3 (≈ 12.9 µM)	inactive	3.1 (≈ 6.33 µM)
Cn1nnnc1SCC1=C(C(=O)[O-])N2C(=O)[C@@H](NC(=O)CSCC#N)[C@H]2SC1.[Na+]	1.6	12.5	0.4	> 13	0.8	11	0.4	inactive	0.8
Cc1nnc(SCC2=C(C(=O)[O-])N3C(=O)[C@@H](NC(=O)C[S+]([O-])CC(F)(F)F)[C@H]3SC2)s1.[Na+] (stereo not given in full)	3.1	6.3	0.8	> 13	3.1	6	1.6	inactive	0.8
